Reference: ChEMBL document CHEMBL2021803, “Antitumor agents. 289. Design, synthesis, and anti-breast cancer activity in vivo of 4-amino-2H-benzo[h]chromen-2-one and 4-amino-7,8,9,10-tetrahydro-2H-benzo[h]chromen-2-one analogues with improved water solubility” (J Nat Prod, 2012)
Values after ≈ are worked out from the molar mass of the structure shown. Active and inactive are the calls of the source. The calls are words filed in the database; no cut-off is given here.

Legend:
A549 = test: Cytotoxicity against human A549 cells after 72 hrs by SRB assay; type: functional, cell-based
KB = test: Cytotoxicity against human KB cells after 72 hrs by SRB assay; type: functional, cell-based
[1] = Cytotoxicity against human KBVIN cells after 72 hrs by SRB assay; type: functional, cell-based
SK-BR-3 = test: Cytotoxicity against human SKBR3 cells after 72 hrs by SRB assay; type: functional, cell-based
DU-145 = test: Cytotoxicity against human DU145 cells after 72 hrs by SRB assay; type: functional, cell-based
Mus musculus [2] = test: Reduction in ductal branching in Brca/p53 mutant mouse mammary gland at 0.1 mg, ip administered daily for 10 days by immunostaining technique; type: functional; set-up: scale not given: the % may be the effect or the level left; conditions: in the assay text read “Carmine alum whole-mount staining” for “immunostaining technique”
Procedure, shortened: (§1)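 Three-month-old wild-type or Brca1/p53 Cre mutant mice (mixed C57BL/6 × 129/Sv) given 0.1 mg i.p. daily (DMSO stock […] diluted in 40% PEG and 0.9% NaCl at dosing); vehicle controls. Fourth-pair mammary glands whole-mounted, Carnoy's fixed 3 h, Carmine alum stained overnight. Branching points counted in three random areas totaling about 2 mm².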

Mus musculus [3] = test: Induction of apoptosis in Brca/p53 mutant mouse mammary gland assessed as increase in cleaved caspase-3 at 0.1 mg, ip administered daily for 10 days by immunohistochemical staining method relative to vehicle-treated control; type: functional
Procedure, shortened: (§2)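 Wild-type or Brca1/p53 Cre mutant mice (C57BL/6 × 129/Sv), three months old, dosed i.p. daily with 0.1 mg in DMSO/40% PEG/0.9% NaCl (10:30:60 μL), made fresh; vehicle controls. Mammary glands fixed in 4% paraformaldehyde at 4 °C overnight, paraffin-embedded, cut into 5-μm sections. Retrieval by boiling in citrate pH 6.0, then rabbit polyclonal anti-cleaved caspase-3. Read as percentage of positive cells per duct.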

Mus musculus [4] = test: Induction of apoptosis in wild type mouse mammary gland assessed as increase in cleaved caspase-3 at 0.1 mg, ip administered daily for 10 days by immunohistochemical staining method relative to vehicle-treated control; type: organism-based; conditions: in vivo, 240 h; procedure, shortened: as §2
Mus musculus [5] = test: Reduction in ductal branching in wild type mouse mammary gland at 0.1 mg, ip administered daily for 10 days by immunostaining technique; type: functional, organism-based; set-up: scale not given: the % may be the effect or the level left; conditions: in vivo, 240 h; procedure, shortened: as §1
Mus musculus [6] = test: Antiproliferative activity of Brca/p53 mutant mouse mammary epithelial cells assessed as reduction in DNA synthesis at 0.1 mg, ip administered daily for 10 days by BrdU-based immunostaining method; type: functional
Procedure, shortened: (§3)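 Three-month-old mice (C57BL/6 × 129/Sv mixed background; wild-type or Brca1/p53 Cre mutant) dosed i.p. daily, 0.1 mg in 10 μL of […] DMSO stock plus 30 μL 40% PEG and 60 μL 0.9% NaCl, made fresh; vehicle controls. Paraffin sections, citrate pH 6.0 microwave retrieval 20 min, anti-BrdU 1:1000, ABC detection; BrdU-positive cells averaged over 15 ducts.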

Mus musculus [7] = test: Reduction in ductal branching in Brca/p53 mutant mouse at 0.1 mg, ip administered daily for 10 days; type: functional, organism-based; procedure, shortened: as §1
Mus musculus [8] = test: Induction of apoptosis in Brca/p53 mutant mouse mammary gland assessed as increase in perinuclear localization of cleaved caspase-3 at 0.1 mg, ip administered daily for 10 days by immunohistochemical staining method; type: functional, organism-based; procedure, shortened: as §2
Mus musculus [9] = test: Induction of apoptosis in Brca/p53 mutant mouse mammary gland assessed as increase in cytoplasmic localization of cleaved caspase-3 at 0.1 mg, ip administered daily for 10 days by immunohistochemical staining method; type: functional, organism-based; procedure, shortened: as §2
[10] = Solubility of the compound in water; type: physicochemical
Mus musculus [11] = test: Antiproliferative activity of wild type mouse mammary epithelial cells assessed as reduction in DNA synthesis at 0.1 mg, ip administered daily for 10 days by BrdU-based immunostaining method; type: organism-based, Epithelial cell; conditions: in vivo, 240 h; procedure, shortened: as §3

| SMILES | IC50 (A549; a549) [nM] | IC50 (KB; kb) [nM] | IC50 ([1]; kbvin) [nM] | IC50 (SK-BR-3; sk-br-3) [nM] | IC50 (DU-145; du-145) [nM] | IC50 (A549; Homo sapiens, A549, 72 h) [nM] | IC50 (KB; Homo sapiens, KB, 72 h) [nM] | IC50 ([1]; Homo sapiens, KBVIN, 72 h) [nM] | IC50 (SK-BR-3; Homo sapiens, SK-BR-3, 72 h) [nM] | IC50 (DU-145; Homo sapiens, DU-145, 72 h) [nM] | other results |
| --- | --- | --- | --- | --- | --- | --- | --- | --- | --- | --- | --- |
| Nc1ccc(Nc2cc(=O)oc3c2ccc2ccccc23)cc1 [listing 1 of 3 here] | 54 | 48 | 47 | 53 | 49 |  |  |  |  |  |  |
| Nc1cccc(Nc2cc(=O)oc3c4c(ccc23)CCCC4)c1 [listing 1 of 2 here] |  |  |  |  |  | 400 | 440 | 470 | 480 | 440 |  |
| Nc1ccccc1Nc1cc(=O)oc2c1ccc1ccccc12 [listing 1 of 2 here] |  |  |  |  |  | > 10000 | > 10000 | > 10000 | > 10000 | > 10000 |  |
| Nc1ccc(Nc2cc(=O)oc3c4c(ccc23)CCCC4)cc1 [listing 1 of 3 here] | 62 | 69 | 65 | 85 | 66 |  |  |  |  |  |  |
| Nc1ccc(Nc2cc(=O)oc3c4c(ccc23)CCCC4)cc1 [listing 2 of 3 here] |  |  |  |  |  | 58 | 56 | 53 | 74 | 53 | Activity (Mus musculus [2]): 70%; fold change (FC) (Mus musculus [3]): 4.5; fold change (FC) (Mus musculus [4]): 4; Activity (Mus musculus [5]): 15% |
| O=c1cc(NC2CCN(Cc3ccccc3)CC2)c2ccc3ccccc3c2o1 [listing 1 of 2 here] |  | > 10000 | 9400 |  |  |  |  |  |  |  |  |
| COc1ccc(Nc2cc(=O)oc3c4c(ccc23)CCCC4)cc1 |  |  |  |  |  | 49 | 37 | 46 | 64 | 38 | Activity (Mus musculus [2]): 65%; Activity (Mus musculus [6]; Epithelial cell): inactive; Activity (Mus musculus [7]): Active; Activity (Mus musculus [5]): 15% |
| Nc1cccc(Nc2cc(=O)oc3c4c(ccc23)CCCC4)c1 [listing 2 of 2 here] | 500 | 480 | 450 | 560 | 340 |  |  |  |  |  |  |
| CN(C)c1ccc(Nc2cc(=O)oc3c2ccc2ccccc23)cc1 [listing 1 of 2 here] |  |  |  |  |  | 430 | 600 | 350 | 300 | 360 |  |
| CN(C)c1ccc(Nc2cc(=O)oc3c4c(ccc23)CCCC4)cc1 [listing 1 of 2 here] |  |  |  |  |  | 540 | 720 | 540 | 770 | 470 |  |
| Nc1cccc2c(Nc3cc(=O)oc4c3ccc3ccccc34)cccc12 [listing 1 of 2 here] | 240 | 210 | 170 | 240 | 180 |  |  |  |  |  |  |
| CN(C)c1ccc(Nc2cc(=O)oc3c2ccc2ccccc23)cc1 [listing 2 of 2 here] | 590 | 470 | 410 | 270 | 300 |  |  |  |  |  |  |
| O=c1cc(NC2CCN(Cc3ccccc3)CC2)c2ccc3ccccc3c2o1 [listing 2 of 2 here] |  |  |  |  |  | > 10000 | 8300 | 7600 | > 10000 | > 10000 |  |
| Nc1ccc(Nc2cc(=O)oc3c2ccc2ccccc23)cc1 [listing 2 of 3 here] |  |  |  |  |  |  |  |  |  |  | Activity (Mus musculus [7]): Active; Activity (Mus musculus [8]): Active; Activity (Mus musculus [9]): Active |
| Nc1cccc(Nc2cc(=O)oc3c2ccc2ccccc23)c1 [listing 1 of 2 here] |  |  |  |  |  | 190 | 120 | 160 | 150 | 150 |  |
| O=c1cc(NC2CCN(Cc3ccccc3)CC2)c2ccc3c(c2o1)CCCC3 [listing 1 of 2 here] |  |  |  |  |  | 7000 | 6500 | 6200 | 7700 | 5800 |  |
| COc1ccc(Nc2cc(=O)oc3c2ccc2ccccc23)cc1 |  |  |  |  |  | 170 | 110 | 130 | 130 | 110 | Activity (Mus musculus [2]): 75%; Activity (Mus musculus [6]): 55%; solubility [10]: 0.69 µg/mL (≈ 2.17 µM); Activity (Mus musculus [7]): Active; Activity (Mus musculus [11]): Non-toxic; Activity (Mus musculus [5]): 15% |
| CN(C)c1ccc(Nc2cc(=O)oc3c4c(ccc23)CCCC4)cc1 [listing 2 of 2 here] | 440 | 380 | 390 | 490 | 330 |  |  |  |  |  |  |
| Nc1ccccc1Nc1cc(=O)oc2c3c(ccc12)CCCC3 [listing 1 of 2 here] |  |  |  |  |  | 5000 | 4900 | 5200 | 5200 | 5000 |  |
| Nc1ccc(Nc2cc(=O)oc3c4c(ccc23)CCCC4)cc1 [listing 3 of 3 here] |  |  |  |  |  |  |  |  |  |  | Activity (Mus musculus [6]; Epithelial cell): inactive; Activity (Mus musculus [7]): Active; Activity (Mus musculus [8]): Active; Activity (Mus musculus [9]): Active |
| Nc1ccccc1Nc1cc(=O)oc2c3c(ccc12)CCCC3 [listing 2 of 2 here] | 8000 | 7400 | 7000 | 8700 | > 10000 |  |  |  |  |  |  |
| Nc1ccccc1Nc1cc(=O)oc2c1ccc1ccccc12 [listing 2 of 2 here] | 9100 | 8200 | 9000 | 9500 | 8700 |  |  |  |  |  |  |
| O=c1cc(NC2CCN(Cc3ccccc3)CC2)c2ccc3c(c2o1)CCCC3 [listing 2 of 2 here] | > 10000 | 9100 | 8300 | 9300 | 8300 |  |  |  |  |  |  |
| Nc1cccc2c(Nc3cc(=O)oc4c3ccc3ccccc34)cccc12 [listing 2 of 2 here] |  |  |  |  |  | 160 | 160 | 150 | 200 | 150 |  |
| Nc1cccc(Nc2cc(=O)oc3c2ccc2ccccc23)c1 [listing 2 of 2 here] | 150 | 170 | 150 | 240 | 180 |  |  |  |  |  |  |
| Nc1ccc(Nc2cc(=O)oc3c2ccc2ccccc23)cc1 [listing 3 of 3 here] |  |  |  |  |  | 55 | 54 | 44 | 38 | 40 | Activity (Mus musculus [2]): 69%; fold change (FC) (Mus musculus [3]): 4.8; Activity (Mus musculus [6]): 81%; solubility [10]: 33.9 µg/mL (≈ 112 µM); fold change (FC) (Mus musculus [4]): 2.1; Activity (Mus musculus [11]): Non-toxic; Activity (Mus musculus [5]): 15% |
